Laboratory results reported in PubChem BioAssay AID822 (SRMLSC, 2007).
Active and inactive are the calls of the source.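 Rule for the calls: active = half-maximal effective dose for blocking growth of human endothelial cells at most 100 µM; inactive = the rest.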

System: HUVEC proliferation, viability ATP luminescence
Assay: HUVEC proliferation inhibition, dose response, cell-based, ATP luminescence (AID 822);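 note: cells exposed to compound for 72 h before the ATP read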
Procedure, shortened: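 Test system: HUVEC; Input: 1250 HUVEC cells seeded per well; Doses: 0.039–20 µM, 0.2% DMSO; Evaluation: % viability versus median cell-only wells, EC50 from 4-parameter fit; Medium: EBM plus 2% FBS; Incubation: compound treatment 72 h, 37 °C; Signal: luminescent ATP measurement with CellTiter-Glo reagent; Plate: collagen-coated multiwell plates.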

SMILES	EC50
CCn1c(=N)n(CC(=O)C23CC4CC(CC(C4)C2)C3)c2ccccc21	8.77 µM
O=C(CN1CCCC1)Nc1ccc(-c2nc3cc(NC(=O)CN4CCCC4)ccc3o2)cc1	18.9 µM
CCOc1ccccc1-n1c(CN2CCN(C(=O)c3ccco3)CC2)nc2ccccc2c1=O	12.3 µM
CCOc1ccc(-c2n[nH]c(C)c2Oc2ccc(OC)cc2)c(O)c1	12.4 µM
COc1ccc(CNC(=O)c2cc3c(C)nc4ccccc4c3o2)c(OC)c1	11.8 µM
Cc1cccc(N2CCN(C(=O)c3ccc4nc(-c5ccco5)c(-c5ccco5)nc4c3)CC2C)c1 (centres undefined)	9.47 µM
CC(=O)c1cccc(NC(=O)Nc2ccc3c(c2)N(C)C(=O)CS3)c1	9.94 µM
COc1ccc(C(=O)C(CN2CCOCC2)c2ccccc2)cc1F (centres undefined)	7.19 µM
COC(=O)C1=C(C)N=c2s/c(=C3\C(=O)Nc4ccccc43)c(=O)n2C1c1ccccc1 (centres undefined)	6.31 µM
Cc1ccc(C)c(N2CCN(CCCNC(=O)Cn3cc4c(n3)CCCCC4)CC2)c1	10.9 µM
Nc1nc(Nc2cccc3ccccc23)nc(C2CCCC2=O)n1 (centres undefined)	11.4 µM
COc1cc2nc(N3CCN(C(=O)c4ccco4)CC3)nc(N)c2cc1OC	11.2 µM
Cn1cc(SCC(=O)Nc2nc3ccccc3s2)c2ccccc21	6.29 µM
O=C(NCCC1=CCCCC1)C1CCN(Cc2cnn(-c3ccccc3)c2-n2cccc2)CC1	15.1 µM
N#Cc1c(NCCN)nc(NCc2ccccc2)c2c1CCN(Cc1ccccc1)C2	13.3 µM
CC1=NOC(=O)/C1=C/c1ccc(-c2ccc(Cl)cc2)o1	4.06 µM
O=C(/C=C/c1ccc(Cl)cc1)c1cccnc1	17.2 µM
CCOC(=O)c1ccc(NC(=O)CCc2nc(-c3ccc(C)cc3)no2)cc1	16.5 µM
O=C(Nc1ccc(Cl)cc1)N1CCCN(Cc2ccc(F)cc2)C1	12.6 µM
COc1cc(/C=C(/C(=O)c2cccs2)c2nc3ccccc3[nH]2)cc(OC)c1O	1.99 µM
CCC(C)NC(=O)c1c(N)n(/N=C/c2ccccn2)c2nc3ccccc3nc12 (centres undefined)	9.34 µM
CCCCc1ccc(Nc2nc(CCC)cc(=O)[nH]2)cc1	9.15 µM

SMILES	EC50
COc1ccccc1N1CCN(CC(=O)c2c(C)[nH]c3cc(C)ccc23)CC1	10.2 µM
CC1CC(C)CN(S(=O)(=O)c2ccc(C(=O)Nc3nnc(-c4cccs4)o3)cc2)C1 (centres undefined)	3.04 µM
COc1ccc(-n2c(SCC(=O)Nc3sc4c(c3C#N)CCCC4)nnc2-c2ccc(O)cc2)cc1	4.32 µM
Clc1ccc(COC(Cn2ccnc2)c2ccc(Cl)cc2Cl)cc1 (centres undefined)	6.31 µM
O=c1[nH]c2cc3c(cc2cc1C(c1nnnn1Cc1ccccc1)N1CCCCCC1)OCCO3 (centres undefined)	13.1 µM
N#CC1=C(N)Oc2cc(Nc3ccccc3)ccc2C1c1ccncc1 (centres undefined)	1.32 µM
CCOC(=O)c1sc(NC(=O)CSc2nnnn2-c2ccc(C)c(C)c2)nc1C	6.65 µM
O=c1/c(=C/c2ccco2)sc2n1CN(c1cccc(Br)c1)CN=2	15.7 µM
CCc1cc(-c2[nH]ncc2-c2ccc3c(c2)OCO3)c(O)cc1O	7.97 µM
O=C(C#Cc1cccc([N+](=O)[O-])c1)c1ccccc1	20.3 µM
O=c1[nH]c2ccccc2n1C1CCN(CCCC(c2ccc(F)cc2)c2ccc(F)cc2)CC1	2.71 µM
CCCCc1nc2sc3c(SCC(=O)NCc4ccco4)ncnc3c2c2c1CCC2	13.4 µM
Oc1ccccc1/C=N/Nc1nccnc1Cl	6.28 µM
Cc1cc2c(N=O)c(NO)ccc2[nH]1	5.96 µM
CCc1ccc2c(c1)/C(=C/C(=O)c1cccs1)C(=O)N2	7 µM
O=C(Nc1ccc(OC(F)F)c(Cl)c1)Nc1ccc2c(c1)OCO2	14.8 µM
O=c1[nH]c(Nc2nc3ccccc3o2)nc2c1CCCC2	17.3 µM
Oc1c(I)cc(Cl)c2cccnc12	1.94 µM
COc1cc(NC(=O)Nc2cccc(Cl)c2)c(OC)cc1NC(=O)CN1CCCCC1	5.49 µM
CN1C[C@H](CNC(=O)OCc2ccccc2)C[C@@H]2c3cccc4c3c(cn4C)C[C@H]21	8.44 µM
CCCCOc1ccc(C(=O)C(CN2CCOCC2)c2ccccc2)cc1 (centres undefined)	3.08 µM
CCOC(=O)c1c(OCC)[nH]c2c1cc(O)c1ccccc12	17.4 µM

SMILES	EC50
CCN(CC)CCn1c(=N)n(CCOc2ccccc2)c2ccccc21	14.2 µM
Cc1nn(Cc2c(Cl)cccc2Cl)c(C)c1NC(=O)c1cc(C(C)C)on1	13.6 µM
CCOc1cc(N2CCOCC2)c(OCC)cc1NC(=O)COc1cccc2cccnc12	14.9 µM
Cc1coc2c(O)cc3c(c12)OC1(N2CCCCC2)C(=O)NCCCC31 (centres undefined)	7.41 µM
CCc1ccc(NC(=O)CCc2nc3cccnc3n2Cc2ccc(OC)cc2)cc1	13.3 µM
Cc1c(CCOC(=O)C2C3CC4CC(C3)CC2C4)sc[n+]1CC(=O)c1ccc(Br)cc1 (centres undefined)	11.4 µM
Cc1ccc2c(c1)c1c(n2CC(O)Cn2c(C)nc3ccccc32)CCCC1 (centres undefined)	10.6 µM
Cn1c(=O)n(C)c2cc(C(=O)Nc3ccc4c(c3)OCO4)ccc21	11.6 µM
CC1=C(C(=O)OCc2ccc3c(c2)OCO3)C(c2ccccc2)NC(=O)N1 (centres undefined)	14.1 µM
O=c1cc(-c2ccccc2)[nH]n1-c1nc2ccccc2[nH]1	6.25 µM
COc1ccc2nc3oc(C(=O)N4CCN(c5ccccc5F)CC4)cc3cc2c1	15.5 µM
COc1ccc(-c2nnc(Nc3nc4c(OC)cccc4s3)o2)cc1	4.41 µM
COc1cc(-c2nc(-c3ccc(NC(=O)c4ccc(Br)o4)cc3)no2)cc(OC)c1OC	7.42 µM
CCOC(=O)/C=C/S(=O)(=O)c1ccc(NC(C)=O)cc1	15.8 µM
CCCc1cc(C(=O)Cc2ccc(F)cc2)c(O)cc1O	10 µM
Cc1ccc2c(c1)c1c(n2CC(O)Cn2c(C)nc3ccccc32)/C(=N\O)CCC1 (centres undefined)	8.98 µM
Cc1ccc(C(=O)Nc2ncc(Cc3ccc(F)cc3)s2)o1	0.277 µM
N#Cc1nc(-c2ccc(OCc3ccccc3Cl)cc2)oc1NCCCn1ccnc1	2.55 µM
O/N=C1\CC/C(=N\O)c2nn(-c3ccccc3Cl)nc21	> 10 µM (inactive)
Cc1cc(C)n(-c2nc(NCCCO)c3c4c(sc3n2)CCCC4)n1	2.41 µM
Oc1c(C(Nc2ccccn2)c2ccccn2)ccc2cccnc12 (centres undefined)	17.8 µM
COc1cc(N=c2ssnc2Cl)c(OC)cc1Cl	20.9 µM

SMILES	EC50
Cc1cccc(-c2nc(CN3CCCC(C(=O)NC4CCC(C)CC4)C3)c(C)o2)c1 (centres undefined)	11.6 µM
CC(C)=CCC/C(C)=C/CCC(C)NCCN1CCNCC1 (centres undefined)	14.6 µM
Cc1cccc(Nc2nc(NCc3ccco3)nc(N3CCOCC3)n2)c1	2.15 µM
CCCOC(=O)c1ccc(Oc2cn[nH]c2-c2ccc(OC)cc2O)cc1	12.3 µM
O=C(Nc1cccc(-c2nnc(-c3ccccc3)o2)c1)c1ccc(Br)o1	9.92 µM
Cc1cccc(NC(=O)c2cc(NC(=O)c3ccco3)ccc2N2CCCCC2)c1	13.3 µM
Cc1ccc2c(c1)[nH]c1c(N3CCN(Cc4ccccc4)CC3)ncnc12	7.57 µM
COc1ccc(Cc2nc(C(=O)Nc3ccc(Cl)cc3)cs2)cc1	19.9 µM
O=C1CCCc2c1[nH]c1ccc(Br)cc21	> 10 µM (inactive)
c1ccc2c(c1)oc1c(Nc3ccc(CN4CCOCC4)cc3)ncnc12	5.35 µM
Cc1ccc(C)c(N2CCN(CCCNC(=O)Cn3cc4c(n3)CCC(C)C4)CC2)c1 (centres undefined)	9.5 µM
Cc1ccsc1/C=C/C1=Cc2c(sc(NC(=O)CSc3n[nH]c(N)n3)c2C#N)C(C)(C)C1	17.7 µM
Cc1ccc(S(=O)(=O)c2c(C)nn(C(C)(C)C)c2OC(=O)c2ccco2)cc1	12.1 µM
CCN(CC(O)Cn1c2ccccc2c2ccccc21)S(=O)(=O)c1ccc(C)cc1 (centres undefined)	11.5 µM
Cc1cc(N2CCCCC2)nc2ccc(NC(=O)c3ccc(Br)o3)cc12	17.2 µM
COc1cccc2sc(Nc3nnc(-c4ccc(F)cc4)o3)nc12	0.963 µM
CC(=O)Nc1ccc(S(=O)(=O)NC2=C(N3CCN(c4ccc(F)cc4)CC3)C(=O)c3ccccc3C2=O)cc1	2.38 µM
CCC(C)(C)NC(=O)C(c1ccc(C)o1)N(Cc1cccs1)C(=O)Cn1nnc2ccccc21 (centres undefined)	11.7 µM
C#CCn1c(=NC(=O)c2ccc(Br)s2)sc2cccc(OC)c21	12.2 µM
Cc1cccc(N2CCN(C(=O)Cn3sc4nc(C)cc(C)c4c3=O)CC2C)c1 (centres undefined)	12.4 µM
O=C(Nc1nnc(-c2ccc3c(c2)CCCC3)o1)c1ccc(Cl)cc1Cl	2.25 µM
Cc1cc(C)c2c(=O)n(CC(=O)NCCCN3CCN(c4ccccc4F)CC3)sc2n1	12.3 µM

SMILES	EC50
Nc1nc(-c2ccccc2)cc(-c2ccccc2O)n1	12.4 µM
Cc1ccc2[nH]c3c(N4CCN(Cc5ccc6c(c5)OCO6)CC4)ncnc3c2c1	9.97 µM
CCCc1nc(SCC(=O)N2CCC(Cc3ccccc3)CC2)c2c(=O)n(C)c(=O)n(C)c2n1	10.5 µM
O=C(Nc1nnc(-c2ccc3c(c2)OCCO3)o1)c1ccc(Cc2ccccc2)cc1	4.76 µM
CCOC(=O)c1cccc2c1-c1ccccc1/C2=N/O	1.31 µM
Cn1c(CNc2cccc(Cl)c2)nnc1SCC(=O)OC1CCCCC1	11.1 µM
O=C(Nc1ccc2c(c1)OCO2)c1cc(C2CC2)on1	6.54 µM
CCCCCCOC(=O)C(C#N)c1nc2ccccc2nc1N1CCN(C)CC1 (centres undefined)	10 µM
CCC(C)NC(=O)c1c(N)n(/N=C/c2cccnc2)c2nc3ccccc3nc12 (centres undefined)	12.6 µM
Cc1nc2c(-c3ccccc3)c(C)[nH]n2c(=O)c1Cl	10.5 µM
CC(C)CNC(=O)c1coc(=O)c(Br)c1	> 10 µM (inactive)
C=C(C)COc1ccc(-c2n[nH]c(C)c2Oc2ccccc2OC)c(O)c1	10.9 µM
CC1CCCCN1S(=O)(=O)c1ccc(C(=O)Nc2nnc(-c3ccccc3Cl)o2)cc1 (centres undefined)	2.71 µM
O=C(Nc1cccc(-c2nc3ncccc3o2)c1)c1cc2ccccc2o1	14.1 µM
CC1=CC(C)(C)Nc2ccc(OC(=O)c3cccnc3)cc21	12.3 µM
CCCc1ccc(-c2cc(NC(=O)CSc3n[nH]c(N)n3)n(-c3ccccc3)n2)cc1	8.38 µM
CN1CCN(c2ccccc2NC(=O)c2cccc(OCc3ccccc3)c2)CC1	10.8 µM
CS(=O)(=O)c1nc(-c2cccs2)cc(C(F)(F)F)n1	6.11 µM
COc1ccc(-c2cc(C#N)nc(N3CCNCC3)n2)cc1	12.8 µM
COc1ccc(-c2cn3c(C)c(C(=O)Nc4cccc(NC(C)=O)c4)sc3n2)cc1	12.1 µM
COC(=O)CCS(=O)(=O)c1nc(-c2ccccc2)cc(C(F)(F)F)n1	9.83 µM
